The results in this text go back to ChEMBL document CHEMBL3997808 (J Med Chem, 2017).

Molecules are shown by their SMILES. In brackets after ≈: the same amount, converted by molar mass.

Data set [1] can be described thus: Drug metabolism in rat hepatocytes assessed as glucuronide metabolite M553 formation at 10 uM measured up to 4 hrs. Type of data set: ADME, cell-based, Hepatocyte. The method, boiled down:
(§1)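 Compound at 10 μM was incubated with hepatocyte suspensions at 1 million cells/mL. Incubation ran at 37°C under 5% CO2:95% O2 for up to 4 h.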

Data set [2] is described as follows: Clearance in cynomolgus monkey at 1.2 mg/kg, iv. Type of data set: ADME, organism-based, Macaca fascicularis. Particulars: in vivo; call rule not given here.
Data set [3] in a line: Cmax in rat at 2.1 mg/kg, po. Also on record: dose 2.1 mg/kg, route oral. It counts as ADME, organism-based. The settings on record: in vivo.
A short description of data set [4]: Drug metabolism in cynomolgus monkey hepatocytes assessed as (S)-5-benzyl-N-(4-oxo-2,3,4,5-tetrahydrobenzo[b][1,4]oxazepin-3-yl)-1H-1,2,4-triazole-3-carboxamide formation at 10 uM measured up to 4 hrs. Type of data set: ADME, cell-based, Macaca fascicularis, Hepatocyte. The method, boiled down:
as §1

The nature of data set [5]: Drug metabolism in cynomolgus monkey hepatocytes assessed as 5-(hydroxy(phenyl)methyl)-N-((S)-5-methyl-4-oxo-2,3,4,5-tetrahydrobenzo[b][1,4]oxazepin-3-yl)-1H-1,2,4-triazole-3-carboxamide formation at 10 uM measured up to 4 hrs. Type of data set: ADME, cell-based, Macaca fascicularis, Hepatocyte. The method, boiled down: as §1
Data set [6] in a line: Inhibition of recombinant human cytochrome P450. It counts as ADME. The settings on record: recombinant enzyme.
A short description of data set [7]: Drug metabolism in cynomolgus monkey hepatocytes assessed as (S)-3-amino-5-methyl-2,3-dihydrobenzo[b][1,4]oxazepin-4(5H)-one formation at 10 uM measured up to 4 hrs. Type of data set: ADME, cell-based, Macaca fascicularis, Hepatocyte. The method, boiled down: as §1
Data set [8] is described as follows: Fraction unbound in cynomolgus monkey blood. It counts as ADME, tissue-based, Macaca fascicularis.
Data set [9] is described as follows: Kinetic solubility in phosphate buffer saline at pH 7.4 by chemiluminescence nitrogen detection method. It counts as physicochemical. Particulars: phosphate buffered saline, read-out: Kinetic_solubility. The method, boiled down: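 Kinetic aqueous solubility measured by chemiluminescent nitrogen detection (CLND) in phosphate-buffered saline pH 7.4. The solution was prepared from a DMSO stock of the inhibitor.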

A short description of data set [10]: Lipophilicity, log D of the compound at pH 7.4 by RP-HPLC method. It counts as physicochemical. Particulars: buffer. The method, boiled down: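 Chromatographic hydrophobicity index (CHI) log D at pH 7.4, calculated from the retention time in a fast-gradient reverse-phase HPLC run.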
A short description of data set [11]: Fraction unbound in dog blood. It counts as ADME, tissue-based, Canis lupus familiaris.
Data set [12] can be described thus: Solubility of the compound in FaSSIF. It counts as physicochemical.
Data set [13] in a line: Volume of distribution at steady state in rat at 1.1 mg/kg, iv. It counts as ADME, organism-based. The settings on record: in vivo, read-out: Vdss.
The next data set deals with Blood. The data set is described as follows: Drug uptake in Han Wistar rat blood at 2 mg/kg, iv administered as 4 hrs infusion. The settings on record: in vivo. It counts as ADME, organism-based. The method, boiled down:
(§2)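 Rats received a 4 h iv infusion, after which terminal tissue samples were collected. Parent drug concentrations were measured in each tissue and compared with blood levels.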

Data set [14] in a line: Drug metabolism in rat hepatocytes assessed as 5-(hydroxy(phenyl)methyl)-N-((S)-5-methyl-4-oxo-2,3,4,5-tetrahydrobenzo[b][1,4]oxazepin-3-yl)-1H-1,2,4-triazole-3-carboxamide formation at 10 uM measured up to 4 hrs. Type of data set: ADME, cell-based, Hepatocyte. The method, boiled down:
as §1

Data set [15] is described as follows: Drug metabolism in rat hepatocytes assessed as glucuronide metabolite M569 formation at 10 uM measured up to 4 hrs. It counts as ADME, cell-based, Hepatocyte. The method, boiled down: as §1
Data set [16] is described as follows: Drug metabolism in human hepatocytes assessed as (S)-5-benzyl-N-(4-oxo-2,3,4,5-tetrahydrobenzo[b][1,4]oxazepin-3-yl)-1H-1,2,4-triazole-3-carboxamide formation at 10 uM measured up to 4 hrs. Type of data set: ADME, cell-based, Hepatocyte. The method, boiled down:
as §1

Data set [17] in a line: Tmax in rat at 2.1 mg/kg, po. Type of data set: ADME, organism-based. The settings on record: in vivo.
In data set [18] the target is T1, Receptor-interacting serine/threonine-protein kinase 1 (Mus musculus, UniProt Q60855).
T1 sequence (Q60855 whole entry): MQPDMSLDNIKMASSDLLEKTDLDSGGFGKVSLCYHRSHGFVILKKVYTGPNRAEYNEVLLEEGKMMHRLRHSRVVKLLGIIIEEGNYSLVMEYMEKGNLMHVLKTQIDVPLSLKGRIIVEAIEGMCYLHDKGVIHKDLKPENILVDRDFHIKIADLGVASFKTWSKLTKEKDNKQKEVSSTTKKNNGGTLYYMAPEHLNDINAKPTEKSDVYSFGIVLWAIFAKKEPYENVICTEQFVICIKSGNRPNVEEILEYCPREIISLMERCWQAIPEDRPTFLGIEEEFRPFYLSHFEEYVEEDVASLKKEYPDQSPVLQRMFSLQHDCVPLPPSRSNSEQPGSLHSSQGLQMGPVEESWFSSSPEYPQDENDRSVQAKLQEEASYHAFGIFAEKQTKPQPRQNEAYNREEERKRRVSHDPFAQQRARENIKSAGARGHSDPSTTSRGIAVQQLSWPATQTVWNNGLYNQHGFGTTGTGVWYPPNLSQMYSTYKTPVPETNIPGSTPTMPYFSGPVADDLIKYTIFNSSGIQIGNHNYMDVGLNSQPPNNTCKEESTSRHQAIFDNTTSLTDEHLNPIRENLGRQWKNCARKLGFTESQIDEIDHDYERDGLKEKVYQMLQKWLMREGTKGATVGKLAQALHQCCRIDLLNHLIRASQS
The data set is described as follows: Displacement of (14-(2-{[3-({2-{[4-(cyanomethyl)phenyl]amino}-6-[(5-cyclopropyl-1H-pyrazol-3-yl)-amino]-4-pyrimidinyl}amino)propyl]amino}-2-oxoethyl)-16,16,18,18-tetramethyl-6,7,7a,8a,9,10,16,18-octahydrobenzo[2'',3'']indolizino-[8'',7'':5',6']pyrano[3',2':3,4]pyrido[1,2-a]indol-5-ium-2-sulfonate from mouse RIP1 (1 to 378 residues) expressed in baculovirus infected insect cells measured for 50 mins by fluorescence polarization assay. The method, boiled down: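 Competitive FP binding assay in which test compounds displace a fluorescently labeled ATP-competitive ligand from RIP1.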

Data set [19] is described as follows: Fraction unbound in rat blood. It counts as ADME, tissue-based.
Data set [20] in a line: Drug metabolism in human hepatocytes assessed as glucuronide metabolite M553 formation at 10 uM measured up to 4 hrs. It counts as ADME, cell-based, Hepatocyte. The method, boiled down:
as §1

The next data set has as its system Heart. The data set is described as follows: Drug uptake in Han Wistar rat heart at 2 mg/kg, iv administered as 4 hrs infusion. Type of data set: ADME, organism-based. Particulars: in vivo. The method, boiled down:
as §2

Data set [21] in a line: Half-life in rat at 1.1 mg/kg, iv. Type of data set: ADME, organism-based. The settings on record: in vivo.
Data set [22] is described as follows: Fraction unbound in human blood. Type of data set: ADME, tissue-based.

With `CN1C(=O)[C@@H](NC(=O)c2nnc(Cc3ccccc3)[nH]2)COc2ccccc21` [GSK2982772], the Drug metabolism result in data set [1], in data set [4], in data set [5], in data set [7], in [14] and in data set [15] was “Metabolite_Detected” in each case. For the same compound, the Drug metabolism entry in [16] and in data set [20] was “Metabolite_Detected” in each case. In [2], this compound returned a clearance of 10 mL/min/kg. In [3], this compound gave a Cmax of 810 ng/mL. Besides, the “inhibition (INH)” value in [6] is “Not Active”. The fraction unbound in [8] was found to be 0.11; in [11] it was 0.11; in data set [19] it was 0.042; in data set [22] it was 0.074. Also, the solubility kinetic in [9] turned out to be 100 µg/mL (≈ 265 µM). The compound further had a chromatographic logD in data set [10] of 3.8. In data set [12], this compound returned a solubility of 230 µg/mL (≈ 609 µM). In addition, the Vd in [13] came to 2.7 L/kg. For the same compound, the Drug uptake result in the data set on Blood and with Heart was “Active” throughout. For the same compound, the Tmax in [17] turned out to be 0.25 h. The compound also had an IC50 in data set [18] of 2500 nM. The same compound gave a half-life in data set [21] of 3.9 h.
